Source: PubChem
Scp1 inh: Scp-1 (human) phosphatase inhibition; inhibition, % at 20 µM; hit rate 0.88% among 340,000; Q9GZU7; Recombinant Scp1, phosphopeptide, malachite green phosphate absorbance;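 active = inhibition above about 50% at 20 µM, limit read from the data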;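 note: plate controls were DMSO wells with enzyme for no effect and wells lacking enzyme for full effect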
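Test system: SCP-1 catalytic domain; Buffer or medium: Acidic Tris acetate buffer with magnesium and detergent; Also added: Phosphorylated 17-residue peptide substrate; Compound: single 20 µM dose, 1% DMSO; Schedule: enzyme reaction 45 min at room temperature, colour 5 min, stabilisation 30 min; Signal: Phosphate-binding colour reagent, absorbance read at 630 nm.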
SUMO1-SIM PPI: modulators of human SUMO1-mediated protein-protein interactions; AID 602429; hit rate 0.33% among 360,000; SUMO1 binding to a labelled peptide, TR-FRET, 1 h; inhibition, % at 20 µM; P63165; in the data active = inhibition above about 37%
Target sequence (P63165 whole entry, looked up): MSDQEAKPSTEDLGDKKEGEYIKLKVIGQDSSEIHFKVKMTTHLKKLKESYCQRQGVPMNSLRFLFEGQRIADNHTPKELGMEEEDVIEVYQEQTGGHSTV
DSG3 Ab inh: human desmoglein-3 autoantibody binding inhibition. P32926. DSG3-coupled beads, scFv-anti-DSG3-GFP binding, flow cytometry; stronger effect = lower value. binding (percent of control), % at 10 µM. hit rate 0.48% among 310,000. AID 588358;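 active = binding more than 3 SD below its plate's average and above zero; inconclusive = below that plate limit but binding exactly zero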;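 note: hits lower antibody fragment binding to DSG3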
LMPTP block: blocks human LMPTP phosphatase; P24666; recombinant LMPTP-A, OMFP fluorogenic substrate, fluorescence intensity; inhibition, % at 20 µM; hit rate 0.22% among 360,000;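 active = compounds that cut the enzyme signal by at least half of the control window in the single-dose screen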;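 note: plate controls were DMSO wells with enzyme plus substrate for no effect and substrate without enzyme for full effect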
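material = LMPTP-A | quantity = 0.625 nM enzyme | reagent = OMFP substrate, 400 µM final | buffer or medium = Bis-Tris pH 6.0, DTT, detergent | detection = endpoint fluorescence intensity from OMFP dephosphorylation | dosing = single 20 µM dose | read-out basis = % inhibition relative to no-enzyme and uninhibited control wells | control set = no-enzyme and uninhibited controls | timing = 50 min at room temperature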
STEP block: blocks human striatal-enriched tyrosine phosphatase; inhibition, % at 20 µM; recombinant STEP, OMFP fluorogenic substrate, fluorescence; P54829; hit rate 0.25% among 360,000; AID 588621;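 active = inhibition at 20 µM, scaled per plate between control wells, above about 37%, limit read from the data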;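 note: 0% = DMSO with enzyme and substrate and 100% = substrate only without enzyme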
Target sequence (P54829 whole entry, looked up): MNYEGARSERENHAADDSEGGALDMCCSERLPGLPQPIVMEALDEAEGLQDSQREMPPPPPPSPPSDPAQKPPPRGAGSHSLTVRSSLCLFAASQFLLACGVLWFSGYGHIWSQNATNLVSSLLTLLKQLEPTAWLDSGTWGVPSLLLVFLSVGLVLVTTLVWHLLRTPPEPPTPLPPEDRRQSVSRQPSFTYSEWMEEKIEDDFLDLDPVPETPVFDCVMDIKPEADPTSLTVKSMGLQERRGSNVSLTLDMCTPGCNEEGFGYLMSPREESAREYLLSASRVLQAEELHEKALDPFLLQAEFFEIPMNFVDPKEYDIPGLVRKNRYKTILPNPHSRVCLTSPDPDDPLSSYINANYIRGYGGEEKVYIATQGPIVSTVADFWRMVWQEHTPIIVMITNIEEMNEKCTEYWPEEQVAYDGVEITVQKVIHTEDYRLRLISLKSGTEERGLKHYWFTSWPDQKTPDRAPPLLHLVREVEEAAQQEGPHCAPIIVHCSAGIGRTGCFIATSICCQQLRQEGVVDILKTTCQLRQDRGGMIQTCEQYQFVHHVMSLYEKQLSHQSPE
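Assay system: isolated STEP enzyme. Buffer or medium: pH 6.0 Bis-Tris with DTT and Tween 20. Also added: fluorogenic phosphatase substrate OMFP at 25 µM final. Dosing: 20 µM, 1% DMSO. Timing: 20 min reaction, room temperature, in the dark. Measured by: fluorescence intensity, excitation 480 nm, emission 540 nm. Evaluation: normalized % inhibition.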
Scp-1 conf: confirmation of human Scp-1 phosphatase inhibitors. recombinant SCP-1 catalytic domain, phosphate release, malachite green absorbance. inhibition, % at 20 µM. AID 540281. hit rate 61% among 2,500. shares compounds with Scp1 inh;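 note: plate controls were DMSO with enzyme for no effect and buffer wells lacking enzyme for full effect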
MG interference: colorimetric interference in Scp-1 counter-screen; shares compounds with Scp1 inh; Colorimetric interference counterscreen, malachite green absorbance 630 nm; apparent inhibition (interference), % at 20 µM; 2,500 tested, under 10 active; AID 540313;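 note: compounds added after enzyme reaction finished so only phosphate colour detection is probed; plate controls were DMSO wells with completed Scp-1 reaction for no effect and substrate wells lacking enzyme for full effect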
Scp-1 Tm shift: binds human Scp-1, shifting its melting temperature | shares compounds with Scp1 inh | Recombinant SCP1, Sypro Orange thermal shift Tm | thermal shift relative to vanadate control, % at 40 µM | hit rate 25% among 1,500 | AID 540329;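 active = substances whose mean melting-temperature shift, as a percentage of the reference inhibitor's shift, reaches about 5.3%, limit read from the data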;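 note: 0% = Tm of DMSO wells and 100% = Tm with sodium orthovanadate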
* hit, by the source's call; ? = inconclusive; . = no result given. Shown are actives, neighbours in structure and some others; about 1.7% of the full set was active somewhere.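 Rule for the calls, unless noted: active = inhibition of at least 30% at 20 µM; inactive = the rest.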

SMILES	Scp1 inh	SUMO1-SIM PPI	DSG3 Ab inh	LMPTP block	STEP block	Scp-1 conf	MG interference	others
Cc1cccc(Oc2ccc(NC(=O)C3=CC=CN4CCS(=O)(=O)N=C34)cc2)c1	-8	-5	.	2	2	.	.
C[C@H](CO)N1C[C@H](C)[C@@H](CN(C)C(=O)Nc2ccccc2)Oc2ccc(NC(=O)c3ccncc3)cc2C1=O	75*	-3	96	0	1	18	-15
CC(=O)c1ccc(NC(=O)CSc2nnc(-c3ccco3)c(-c3ccco3)n2)cc1	83*	43*	98	54*	10	58*	-22	Scp-1 Tm shift=9.4*
N#C/C(=C\c1ccccc1C(=O)O)c1nc2ccccc2[nH]1	-12	-10	127	1	-2	.	.
CCC(CO)Oc1cc(NC(=O)c2ccccc2[N+](=O)[O-])c2ncn(C(C)C)c2c1 (stereo not given)	11	-13	100	0	0	.	.
Cc1cc2oc(=O)cc(-c3cc4ccccc4o3)c2cc1O	91*	14	128	66*	35	79*	-10	Scp-1 Tm shift=4
CCOc1ccc(/C=N/NC(=O)c2cc(-c3ccco3)nc3ccccc23)cc1	-1	-4	117	1	2	.	.
O=C(CSc1nc2sc3c(c2c(=O)n1-c1ccccc1)CCCC3)NCc1ccco1	10	0	98	0	3	.	.
Cn1cnc(C(=O)N2CCc3ccccc3C2)c1C(=O)N1CCc2ccccc2C1	95*	-3	106	0	-2	83*	-17	Scp-1 Tm shift=-12
Cn1c(CCN2CCN(c3ccccn3)CC2)nc2cc(NS(=O)(=O)c3ccc(Cl)cc3)ccc21	-1	6	.	20	1	.	.
COc1ccc(NC(=O)CS(=O)CC(=O)Nc2ccc(NC(C)=O)cc2)cc1 (stereo not given)	79*	6	.	0	41*	68*	-7	Scp-1 Tm shift=-3
O=[N+]([O-])c1cccn2cc(-c3ccc(Br)cc3)nc12	107*	-21	102	34	56*	86*	-11	Scp-1 Tm shift=8.2*
CCC(OC(=O)CC1Sc2ccccc2NC1=O)C(=O)NCC1CCCO1 (stereo not given)	10	0	104	-2	-1	.	.
COc1ccccc1-c1sc2ccccc2c1-c1ccc2c(c1)OCO2	-9	1	102	3	2	.	.
CS(=O)(=O)Oc1ccc(/C=N/NC(=O)c2ccncc2)cc1	-7	-4	90	0	2	.	.
Cc1ccc(-c2nc3c(c(SCC(=O)N4CCOCC4)n2)COC(C)(C)C3)cc1	-5	1	111	0	2	.	.
O=C(O)c1cccc2c1C(=O)N(c1ccc3c(c1)Cc1ccccc1-3)C2=O	64*	-21	91	-1	4	60*	-17	Scp-1 Tm shift=-14
COCC(=O)Nc1sc2c(c1C(=O)OC)CCCC2	-7	1	.	0	-1	.	.
CN(C)c1ccc(NC(=O)Cn2ncn3c(cc4ccccc43)c2=O)cc1	-3	-9	92	11	-3	.	.
CCC1Sc2ccc(S(=O)(=O)CCC(=O)Nc3cccc(Br)c3)cc2NC1=O (stereo not given)	8	6	94	1	0	.	.
COc1ccccc1-n1cnc2c(c1=O)c1nc3ccccc3nc1n2-c1ccc(C)c(C)c1	96*	1	35*	7	17	67*	-6	Scp-1 Tm shift=-8
C=CCn1c(SCC(=O)NCCOC)nc2scc(-c3ccco3)c2c1=O	52*	15	98	2	1	16	-25
O=C(O)C(Cc1cn[nH]n1)=NO	57*	-5	97	-1	2	-12	-11
CCN(CC)CCNC(=O)c1ccc(NC(=O)C2CCN(c3ncnc4sc(C)c(C)c34)CC2)cc1	112*	-7	119	1	-1	-14	-8
O=C(Nc1ccc(O)c(-c2nc3ccccc3s2)c1)C1=COCCO1	-11	-117	127	1	-1	.	.
SMILES	Scp1 inh	SUMO1-SIM PPI	DSG3 Ab inh	LMPTP block	STEP block	Scp-1 conf	MG interference	others
O=C(CSc1ccc(-c2ccccc2)nn1)N1CCCc2ccccc21	58*	1	101	1	2	1	-3
CC(C)(C)c1ccc2c(c1)OC(C(=O)N/N=C/c1ccc([N+](=O)[O-])o1)CO2 (stereo not given)	108*	-17	109	5	11	64*	-13	Scp-1 Tm shift=4
CC(=NNC(=S)Nc1ccc(C)cc1)c1ccccn1	-8	-11	90	0	-1	.	.
CC(=O)Nc1ccc(S(=O)(=O)NCC(=O)NNC(=O)COc2ccccc2Cl)cc1	-3	-1	91	-1	0	-25	-26
CC(=O)Nc1ccc(S(=O)(=O)N2CCN(C(=O)C3COc4ccccc4O3)CC2)cc1 (stereo not given)	-7	-2	106	0	-1	.	.
O=C(CCCc1nc(-c2ccccc2)no1)NCc1cccnc1	70*	0	114	1	3	7	-11
Cc1ccc2ccccc2c1C(O)c1ncc(-c2ccccc2Cl)[nH]1 (stereo not given)	.	-4	.	1	0	.	.
COc1ccc(NC(=O)C[C@H]2C(=O)N(c3ccc(Br)cc3)C[C@@H]2CSC)cc1	.	5	.	0	0	.	.
Cc1csc(NC(=O)c2cc(-c3ccco3)nc3ccccc23)n1	70*	13	104	28	1	53*	-15	Scp-1 Tm shift=11*
COc1cc(OC)cc(-c2c(C#Cc3ccsc3)c3cc(-c4cc(F)cc(F)c4)ccc3n2C)c1	-3	0	97	0	2	.	.
CCC(=O)Nc1cc(C(=O)O)ccc1S(=O)(=O)c1ccc(C)cc1	67*	7	96	-1	9	57*	-5	Scp-1 Tm shift=4
O=C(N/N=C/C(Cl)=C/c1ccc([N+](=O)[O-])cc1)C(=O)Nc1ccccc1C(=O)O	40	1	101	2	4	.	.
COc1ccc(-c2cn3c(C)c(C(=O)N4CCN(c5ccccc5F)CC4)sc3n2)cc1	-11	-2	111	0	2	.	.
Cc1ccc(-c2nc(CCN3C(=O)c4ccccc4C3=O)cs2)cc1	-9	-8	104	2	4	.	.
C[C@@H]1CN([C@@H](C)CO)C(=O)c2cc(NS(C)(=O)=O)ccc2O[C@@H]1CN(C)Cc1ccc(C(F)(F)F)cc1	58*	-5	103	0	-5	15	-2
O=C1NCCN1CCNS(=O)(=O)c1ccc(F)cc1	-10	1	.	-1	2	-19	-16
